Experimental data pooled from the literature.
Lines come from different studies, so protocols differ.

Structure (SMILES) | tested on | test | test system | conditions | endpoint | value
COc1ccc(-c2c(Nc3ccccn3)[nH]c3c(C4=CCCCC4)c(-c4ccccc4)nn3c2=O)cc1 | – | – | human, plasma | oral, 200 mg twice daily, multiple doses, patients | Cmax | 13600 ng/mL
Cc1ccccc1Cn1cc(-c2cccc(NC(=O)Nc3ccc(F)cc3)c2)nn1 | L02 | cell growth or viability, CCK-8 | – | 50 µM, 72 h | viability | 103%
O=C(Nc1ccc(-c2cn(Cc3ccc(Br)cc3)nn2)cc1)Nc1ccccc1Br | L02 | cell growth or viability, CCK-8 | – | 50 µM, 72 h | viability | 104%
CCONC(=O)N1CCC[C@H](C(=O)NCc2nc(-c3ccc(C#N)cc3)cs2)C1 | – | – | Caco-2 | – | efflux ratio | 6.9
COc1ccc(NC(=O)NCc2cn(Cc3ccccc3C)nn2)cc1 | L02 | cell growth or viability, CCK-8 | – | 50 µM, 72 h | viability | 124%
O=C(Nc1ccc(-c2cn(Cc3ccc(Cl)cc3)nn2)cc1)Nc1ccccc1Br | L02 | cell growth or viability, CCK-8 | – | 50 µM, 72 h | viability | 113%
CC(C)n1c(C2CCNCC2)nc2c([N+](=O)[O-])c(Br)c(Br)cc21 | – | – | human, plasma | oral, 150 mg, patients | Cmax | 249 ng/mL
O=C(Nc1ccc(Cl)cc1)Nc1cccc(-c2cn(Cc3ccc(Cl)cc3)nn2)c1 | L02 | cell growth or viability, CCK-8 | – | 50 µM, 72 h | viability | 102%
COc1ccc2c(c1)CN(C(=O)CCN1CCC(Cc3ccccc3)CC1)CC[S@@+]2[O-] | – | – | male human, plasma | intravenous, 0.4 mg/kg, healthy volunteers | Cmax | 1080 ng/mL
O=C(Nc1ccc(Cl)cc1)Nc1cccc(-c2cn(Cc3cccc(Cl)c3)nn2)c1 | L02 | cell growth or viability, CCK-8 | – | 50 µM, 72 h | viability | 71.8%
COc1ccc(NC(=O)Nc2cccc(-c3cn(Cc4cccc(Cl)c4)nn3)c2)cc1 | L02 | cell growth or viability, CCK-8 | – | 50 µM, 72 h | viability | 123%
O=C(COc1ccc(Cl)cc1)NC12CC(c3nnc([C@H]4C[C@@H](OC(F)(F)F)C4)o3)(C1)C2 | – | – | human, plasma | oral, 100 mg, single dose, fasted, healthy volunteers | Cmax | 1180 nM
